According to ChEMBL document CHEMBL2311383, “Discovery of piperazin-1-ylpyridazine-based potent and selective stearoyl-CoA desaturase-1 inhibitors for the treatment of obesity and metabolic syndrome” (J Med Chem, 2013):
Active and inactive are the calls of the source. No cut-off for these calls is given here.

Experiments:
Stearoyl-CoA desaturase = biological target: T1, Stearoyl-CoA desaturase (Homo sapiens, UniProt O00767); test: Inhibition of SCD1 in human HepG2 cells using [14C]-stearate substrate assessed as decreased production of [14C]-oleic acid after 24 hrs; assay type: cell-based
T1 sequence (O00767 whole entry): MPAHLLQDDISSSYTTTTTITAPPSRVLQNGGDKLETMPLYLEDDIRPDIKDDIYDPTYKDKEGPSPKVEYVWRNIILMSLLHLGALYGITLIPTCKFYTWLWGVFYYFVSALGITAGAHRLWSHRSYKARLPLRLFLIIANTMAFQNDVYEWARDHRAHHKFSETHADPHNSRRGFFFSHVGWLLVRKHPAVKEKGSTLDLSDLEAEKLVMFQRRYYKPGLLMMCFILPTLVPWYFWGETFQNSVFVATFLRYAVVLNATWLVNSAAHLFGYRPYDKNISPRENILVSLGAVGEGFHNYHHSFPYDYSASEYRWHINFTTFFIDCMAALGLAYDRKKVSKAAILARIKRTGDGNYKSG

Acyl-CoA desaturase 1 = biological target: T2, Acyl-CoA desaturase 1 (Mus musculus, UniProt P13516); test: Inhibition of SCD1 in ICR mouse liver microsome using [9,10 3H]- stearoyl-Coenzyme A substrate assessed as decreased production of tritiated water after 20 min by scintillation counting analysis
T2 sequence (P13516 whole entry): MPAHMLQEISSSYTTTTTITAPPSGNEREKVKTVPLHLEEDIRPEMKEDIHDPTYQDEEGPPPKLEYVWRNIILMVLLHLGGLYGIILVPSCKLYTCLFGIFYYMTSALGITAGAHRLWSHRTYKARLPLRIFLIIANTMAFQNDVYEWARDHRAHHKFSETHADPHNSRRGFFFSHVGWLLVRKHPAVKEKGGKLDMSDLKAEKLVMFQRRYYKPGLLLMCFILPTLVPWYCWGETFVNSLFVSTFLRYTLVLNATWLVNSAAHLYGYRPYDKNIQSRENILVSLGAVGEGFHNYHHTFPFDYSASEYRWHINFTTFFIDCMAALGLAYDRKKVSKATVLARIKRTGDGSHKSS

[1] = biological target: Acyl-CoA (8-3)-desaturase (Rattus norvegicus) (UniProt Q920R3); test: Inhibition of delta5 desaturase in Sprague-Dawley rat liver microsome at 10 uM; assay type: microsomes
Chain of Acyl-CoA (8-3)-desaturase (Rattus norvegicus) (Q920R3 whole entry, looked up): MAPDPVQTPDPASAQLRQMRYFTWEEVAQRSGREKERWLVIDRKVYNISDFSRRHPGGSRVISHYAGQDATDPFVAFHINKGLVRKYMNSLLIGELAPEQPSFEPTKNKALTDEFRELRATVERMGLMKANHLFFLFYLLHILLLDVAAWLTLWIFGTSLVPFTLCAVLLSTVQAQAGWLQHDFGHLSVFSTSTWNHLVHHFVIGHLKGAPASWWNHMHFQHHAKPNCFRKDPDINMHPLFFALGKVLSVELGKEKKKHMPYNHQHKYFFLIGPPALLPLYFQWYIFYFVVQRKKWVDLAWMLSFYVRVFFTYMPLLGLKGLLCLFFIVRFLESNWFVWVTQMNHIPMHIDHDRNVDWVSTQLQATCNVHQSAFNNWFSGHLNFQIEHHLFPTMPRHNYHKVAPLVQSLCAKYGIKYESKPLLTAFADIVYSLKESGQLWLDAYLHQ

[2] = biological target: Acyl-CoA 6-desaturase (Rattus norvegicus) (UniProt Q9Z122); test: Inhibition of delta6 desaturase in Sprague-Dawley rat liver microsome using cis,cis-9,12-octadecadienoic acid substrate at 10 uM
Chain of Acyl-CoA 6-desaturase (Rattus norvegicus) (Q9Z122 whole entry, looked up): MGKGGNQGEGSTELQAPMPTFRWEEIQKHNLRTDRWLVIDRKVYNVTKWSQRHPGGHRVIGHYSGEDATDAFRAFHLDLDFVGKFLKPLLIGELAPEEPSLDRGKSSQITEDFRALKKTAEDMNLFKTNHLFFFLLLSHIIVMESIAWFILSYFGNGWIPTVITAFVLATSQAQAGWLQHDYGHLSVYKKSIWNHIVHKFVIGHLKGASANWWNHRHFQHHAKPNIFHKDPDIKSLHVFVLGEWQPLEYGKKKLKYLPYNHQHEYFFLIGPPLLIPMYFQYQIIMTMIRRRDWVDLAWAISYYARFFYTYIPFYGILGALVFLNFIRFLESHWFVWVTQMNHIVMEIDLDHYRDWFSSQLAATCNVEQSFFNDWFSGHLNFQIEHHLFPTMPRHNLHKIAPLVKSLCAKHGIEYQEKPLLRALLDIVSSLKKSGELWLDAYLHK

[3] = Apparent permeability from basolateral to apical side in human Caco2 cells; assay type: ADME, cell-based; settings: Caco-2
Method in brief: (§1)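 Caco-2 monolayers; apparent permeability a-to-b and b-to-a reported in 10⁻⁶ cm/s.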

[4] = Metabolic stability in rat liver microsome after 30 mins by LC/MS/MS analysis; assay type: ADME; settings: liver microsomes, read-out: Stability
Method in brief: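 Compound incubated 30 min with rat liver microsomes; percent parent remaining by LC/MS/MS.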

[5] = Apparent permeability from apical to basolateral side in human Caco2 cells; assay type: ADME, cell-based; settings: Caco-2; method in brief: as §1
Rattus norvegicus = test: In vivo inhibition of SCD1 in Lewis rat liver microsome at 15 mg/kg, ip administered qd for 2 days; assay type: functional; settings: 48 h, route intraperitoneal
Method in brief: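 Lewis rats fed high-carbohydrate diet for one week, fasted 4 h, then dosed orally (0.1–1 mg/kg in 0.2% Tween 20/1% CMC; n = 4), killed 4 h later; ip arm 15 mg/kg once daily for two days. Liver microsomes prepared, SCD1 activity measured by tritiated water release from [9,10-3H]stearoyl-CoA. Mean ± SD of at least four rats.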

| Compound | IC50 (Stearoyl-CoA desaturase) [nM] | IC50 (Acyl-CoA desaturase 1) [nM] | inhibition [1] | inhibition [2] | Papp B→A [3] [×10⁻⁶ cm/s] | remaining at 0.5 h [4] [%] | Papp A→B [5] [×10⁻⁶ cm/s] | inhibition in vivo at 15 mg/kg (Rattus norvegicus) [%] |
| --- | --- | --- | --- | --- | --- | --- | --- | --- |
| O=C(NCc1ccn[nH]1)c1ccc(N2CCN(C(=O)c3ccccc3C(F)(F)F)CC2)nn1 | – | > 1000 | – | – | – | – | – | – |
| O=C(NCCC1CC1)c1ccc(N2CCN(C(=O)c3ccccc3F)CC2)nn1 | – | > 1000 | – | – | – | – | – | – |
| O=C(NCCC1CC1)c1ccc(N2CCN(C(=O)c3ccccc3C(=O)O)CC2)nn1 | – | > 10000 | – | – | – | – | – | – |
| CC(C)CCNC(=O)c1cnc(N2CCN(C(=O)c3ccccc3C(F)(F)F)CC2)nc1 | – | > 10000 | – | – | – | – | – | – |
| CCOCCNC(=O)c1ccc(N2CCN(C(=O)c3ccccc3C(F)(F)F)CC2)nn1 | – | 1250 | – | – | – | – | – | – |
| CC(C)CCNC(=O)c1cnc(N2CCN(C(=O)c3ccccc3C(F)(F)F)CC2)cn1 | – | > 10000 | – | – | – | – | – | – |
| CN(C)c1ccc(Cl)c(C(=O)N2CCN(c3ccc(C(=O)NCCC4CC4)nn3)CC2)c1 | – | > 10000 | – | – | – | – | – | – |
| CC(C)(O)CCNC(=O)c1ccc(N2CCN(C(=O)c3ccccc3C(F)(F)F)CC2)nn1 | – | 10000 | – | – | – | – | – | – |
| O=C(NCCC1CC1)c1ccc(N2CCN(C(=O)c3cc(F)ccc3F)CC2)nn1 | – | 3110 | – | – | – | – | – | – |
| CCCCCCNC(=O)c1ncc(N2CCN(C(=O)c3ccccc3C(F)(F)F)CC2)cn1 | – | 1200 | – | – | – | – | – | – |
| O=C(NC[C@H](O)c1ccccc1)c1ccc(N2CCN(C(=O)c3ccccc3C(F)(F)F)CC2)nn1 | – | – | inactive | inactive | 28 | 92 | 22 | – |
| O=C(NCCC1CC1)c1ccc(N2CCN(C(=O)/C=C\C(F)(F)F)CC2)nn1 | – | > 10000 | – | – | – | – | – | – |
| O=C(NCCC1CC1)c1ccc(N2CCN(C(=O)c3ccoc3C(F)(F)F)CC2)nn1 | 290 | – | inactive | inactive | – | – | – | – |
| O=C(Nc1ccccn1)c1ccc(N2CCN(C(=O)c3ccccc3C(F)(F)F)CC2)nn1 | – | 1400 | – | – | – | – | – | – |
| O=C(NC[C@@H](O)c1ccccc1)c1ccc(N2CCN(C(=O)c3ccccc3C(F)(F)F)CC2)nn1 | – | – | inactive | inactive | 29 | 82 | 23 | > 60 |
| O=C(NCCCCC1CC1)c1ccc(N2CCN(C(=O)c3ccccc3C(F)(F)F)CC2)nn1 | – | – | inactive | inactive | 17 | 42 | 13 | – |
| O=C(NCCc1ccccc1)c1ccc(N2CCN(C(=O)c3ccccc3C(F)(F)F)CC2)nn1 | – | – | inactive | inactive | 15 | 56 | 16 | – |
| N#Cc1ccccc1C(=O)N1CCN(c2ccc(C(=O)NCCC3CC3)nn2)CC1 | – | > 1000 | – | – | – | – | – | – |
| O=C(NCCC1CC1)c1ccc(N2CCN(C(=O)C3CC3C(F)(F)F)CC2)nn1 (configuration not stated) | – | > 1000 | – | – | – | – | – | – |
| COc1ccc(Br)c(C(=O)N2CCN(c3ccc(C(=O)NCCCc4ccccc4)cn3)CC2)c1 | – | 5100 | – | – | – | – | – | – |

The remaining molecules from weak to strong by IC50 (Acyl-CoA desaturase 1), led by results:

| IC50 (Stearoyl-CoA desaturase) [nM] | IC50 (Acyl-CoA desaturase 1) [nM] | inhibition [1] | inhibition [2] | Papp B→A [3] [×10⁻⁶ cm/s] | remaining at 0.5 h [4] [%] | Papp A→B [5] [×10⁻⁶ cm/s] | Compound | inhibition in vivo at 15 mg/kg (Rattus norvegicus) [%] |
| --- | --- | --- | --- | --- | --- | --- | --- | --- |
| – | 942 | – | – | – | – | – | Cc1ccc(C)c(C(=O)N2CCN(c3ccc(C(=O)NCCC4CC4)nn3)CC2)c1 | – |
| – | 920 | – | – | – | – | – | CN(C)c1ccccc1C(=O)N1CCN(c2ccc(C(=O)NCCC3CC3)nn2)CC1 | – |
| – | 710 | – | – | – | – | – | COc1ccc(F)cc1C(=O)N1CCN(c2ccc(C(=O)NCCC3CC3)nn2)CC1 | – |
| – | 680 | – | – | – | – | – | CC1CCCCC1C(=O)N1CCN(c2ccc(C(=O)NCCC3CC3)nn2)CC1 (configuration not stated) | – |
| – | 500 | – | – | – | – | – | O=C(NCc1ncco1)c1ccc(N2CCN(C(=O)c3ccccc3C(F)(F)F)CC2)nn1 | – |
| – | 352 | – | – | – | – | – | O=C(NCc1ccccn1)c1ccc(N2CCN(C(=O)c3ccccc3C(F)(F)F)CC2)nn1 | – |
| 5870 | 321 | inactive | inactive | – | – | – | O=C(NCCC1CC1)c1ccc(N2CCN(C(=O)c3cnc(Cl)nc3C(F)(F)F)CC2)nn1 | – |
| – | 272 | – | – | – | – | – | O=C(NCc1cocn1)c1ccc(N2CCN(C(=O)c3ccccc3C(F)(F)F)CC2)nn1 | – |
| – | 220 | – | – | – | – | – | CC(C)CCNC(=O)c1ccc(N2CCN(C(=O)c3ccccc3C(F)(F)F)CC2)cn1 | – |
| – | 150 | inactive | inactive | – | – | – | CC(CNC(=O)c1ccc(N2CCN(C(=O)c3ccccc3C(F)(F)F)CC2)nn1)c1ccccc1 (configuration not stated) | – |
| 119 | 113 | inactive | inactive | – | – | – | CC(C(=O)N1CCN(c2ccc(C(=O)NCCC3CC3)nn2)CC1)(C(F)(F)F)C(F)(F)F | – |
| – | 83 | inactive | inactive | 10 | 9 | 13 | O=C(Nc1ccccc1)c1ccc(N2CCN(C(=O)c3ccccc3C(F)(F)F)CC2)nn1 | – |
| – | 78 | – | – | – | – | – | CC(C)CCNC(=O)c1ccc(N2CCN(C(=O)c3ccccc3C(F)(F)F)CC2)nc1 | – |
| – | 69 | inactive | inactive | – | – | – | O=C(NCCCc1ccccc1)c1ccc(N2CCN(C(=O)c3ccccc3C(F)(F)F)CC2)nn1 | – |
| 192 | 62 | inactive | inactive | 29 | 66 | 28 | O=C(NCCC1CC1)c1ccc(N2CCN(C(=O)c3cc(F)ccc3Cl)CC2)nn1 | – |
| – | 58 | inactive | inactive | 26 | 72 | 20 | O=C(NCCC1CC1)c1ccc(N2CCN(C(=O)c3cccc(F)c3C(F)(F)F)CC2)nn1 | – |
| 101 | 34 | inactive | inactive | – | – | – | O=C(NCCC1CC1)c1ccc(N2CCN(C(=O)c3cc(Cl)ccc3Cl)CC2)nn1 | – |
| – | 34 | inactive | inactive | 30 | 63 | 32 | O=C(NCCCC1CC1)c1ccc(N2CCN(C(=O)c3ccccc3C(F)(F)F)CC2)nn1 | > 60 |
| – | 33 | inactive | inactive | – | – | – | Cc1cnc(CNC(=O)c2ccc(N3CCN(C(=O)c4ccccc4C(F)(F)F)CC3)nn2)cn1 | – |
| – | 32 | inactive | inactive | 29 | 79 | 29 | O=C(NCc1nccs1)c1ccc(N2CCN(C(=O)c3ccccc3C(F)(F)F)CC2)nn1 | – |
| – | 31 | inactive | inactive | 18 | 78 | 18 | O=C(NCc1ccc(C(F)(F)F)o1)c1ccc(N2CCN(C(=O)c3ccccc3C(F)(F)F)CC2)nn1 | – |
| – | 25 | inactive | inactive | 22 | 49 | 22 | CCCCCNC(=O)c1ccc(N2CCN(C(=O)c3ccccc3C(F)(F)F)CC2)nn1 | – |
| – | 21 | inactive | inactive | 18 | 14 | 20 | CCCCCCNC(=O)c1ccc(N2CCN(C(=O)c3ccccc3C(F)(F)F)CC2)nn1 | – |
| – | 21 | inactive | inactive | 22 | 69 | 22 | O=C(NCCC1CC1)c1ccc(N2CCN(C(=O)c3ccc(F)cc3C(F)(F)F)CC2)nn1 | > 60 |
| – | 18 | inactive | inactive | – | – | – | CCCCCCCNC(=O)c1ccc(N2CCN(C(=O)c3ccccc3C(F)(F)F)CC2)nn1 | – |
| – | 15 | inactive | inactive | 23 | 37 | 25 | Cc1ccc(CNC(=O)c2ccc(N3CCN(C(=O)c4ccccc4C(F)(F)F)CC3)nn2)o1 | < 30 |
| – | 6 | inactive | inactive | 34 | 97 | 34 | O=C(NCc1ccccc1)c1ccc(N2CCN(C(=O)c3ccccc3C(F)(F)F)CC2)nn1 | – |
